Data reported in ChEMBL document CHEMBL3603837, “Indole Glucocorticoid Receptor Antagonists Active in a Model of Dyslipidemia Act via a Unique Association with an Agonist Binding Site” (J Med Chem, 2015).
pIC50, pKi: −log10 of the molar value. Activity calls are given as the source filed them. The rule behind the calls is not given here.

Tests used:
[1] = target: T1, Estrogen receptor (Homo sapiens) (UniProt P03372); assay: Binding affinity to human estrogen receptor expressed in HEK293 cells by scintillation counting based radioligand competition binding assay; format: cell-based
T1 sequence (whole entry): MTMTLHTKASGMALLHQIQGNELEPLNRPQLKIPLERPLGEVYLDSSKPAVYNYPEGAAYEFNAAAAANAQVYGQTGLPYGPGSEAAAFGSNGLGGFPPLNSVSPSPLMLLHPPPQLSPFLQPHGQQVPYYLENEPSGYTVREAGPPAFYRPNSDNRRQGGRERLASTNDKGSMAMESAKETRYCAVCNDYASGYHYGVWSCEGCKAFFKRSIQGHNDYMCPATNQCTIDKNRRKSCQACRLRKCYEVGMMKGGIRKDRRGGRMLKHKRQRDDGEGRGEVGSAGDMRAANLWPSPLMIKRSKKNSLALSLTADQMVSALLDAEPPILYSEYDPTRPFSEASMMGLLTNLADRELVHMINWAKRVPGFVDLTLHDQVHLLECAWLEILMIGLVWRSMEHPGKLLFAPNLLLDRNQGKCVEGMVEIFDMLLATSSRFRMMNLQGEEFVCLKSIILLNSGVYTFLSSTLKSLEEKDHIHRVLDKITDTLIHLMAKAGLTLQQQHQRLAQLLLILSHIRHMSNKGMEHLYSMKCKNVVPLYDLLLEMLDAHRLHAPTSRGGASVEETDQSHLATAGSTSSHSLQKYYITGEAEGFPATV

Glucocorticoid receptor [2] = target: T2, Glucocorticoid receptor (Homo sapiens, UniProt P04150); assay: Displacement of [3H]-dexamethasone from human glucocorticoid receptor expressed in HEK293 cells by scintillation counting based radioligand competition binding assay; format: cell-based
T2 sequence (P04150 whole entry): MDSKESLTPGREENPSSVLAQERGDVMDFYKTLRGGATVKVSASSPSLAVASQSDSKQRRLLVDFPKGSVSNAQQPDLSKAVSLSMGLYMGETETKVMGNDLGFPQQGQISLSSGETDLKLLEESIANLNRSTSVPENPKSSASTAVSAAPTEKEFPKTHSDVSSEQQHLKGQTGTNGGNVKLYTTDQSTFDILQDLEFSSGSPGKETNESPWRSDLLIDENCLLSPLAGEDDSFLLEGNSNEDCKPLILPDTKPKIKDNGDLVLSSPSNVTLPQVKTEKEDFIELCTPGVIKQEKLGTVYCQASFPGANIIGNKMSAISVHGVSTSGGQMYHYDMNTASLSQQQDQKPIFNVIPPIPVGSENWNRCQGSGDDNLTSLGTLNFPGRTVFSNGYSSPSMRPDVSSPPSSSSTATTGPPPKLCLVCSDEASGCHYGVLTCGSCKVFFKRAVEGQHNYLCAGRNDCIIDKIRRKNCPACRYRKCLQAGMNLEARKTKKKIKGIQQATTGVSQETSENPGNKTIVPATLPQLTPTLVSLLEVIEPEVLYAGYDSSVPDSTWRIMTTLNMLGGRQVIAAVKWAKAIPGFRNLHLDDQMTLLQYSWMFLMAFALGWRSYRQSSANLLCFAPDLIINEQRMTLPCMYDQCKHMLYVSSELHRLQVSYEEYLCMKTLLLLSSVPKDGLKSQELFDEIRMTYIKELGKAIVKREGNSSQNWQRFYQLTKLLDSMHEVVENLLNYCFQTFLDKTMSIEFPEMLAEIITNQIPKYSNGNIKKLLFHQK

Glucocorticoid receptor [3] = target: T2, Glucocorticoid receptor; assay: Antagonist activity against glucocorticoid receptor (unknown origin) expressed in HEK293 cells by GRE-dependent luciferase reporter gene assay; format: cell-based
Glucocorticoid receptor [4] = target: T3, Glucocorticoid receptor (Rattus norvegicus, UniProt P06536); assay: Antagonist activity against glucocorticoid receptor in rat H4-IIE cells assessed as inhibition of dexamethasone-induced receptor transactivation pre-incubated for 1 hr before dexamethasone addition and measured 24 hrs post dexamethasone stimulation by tyrosine aminotransferase enzyme assay; format: cell-based
T3 sequence (P06536 whole entry): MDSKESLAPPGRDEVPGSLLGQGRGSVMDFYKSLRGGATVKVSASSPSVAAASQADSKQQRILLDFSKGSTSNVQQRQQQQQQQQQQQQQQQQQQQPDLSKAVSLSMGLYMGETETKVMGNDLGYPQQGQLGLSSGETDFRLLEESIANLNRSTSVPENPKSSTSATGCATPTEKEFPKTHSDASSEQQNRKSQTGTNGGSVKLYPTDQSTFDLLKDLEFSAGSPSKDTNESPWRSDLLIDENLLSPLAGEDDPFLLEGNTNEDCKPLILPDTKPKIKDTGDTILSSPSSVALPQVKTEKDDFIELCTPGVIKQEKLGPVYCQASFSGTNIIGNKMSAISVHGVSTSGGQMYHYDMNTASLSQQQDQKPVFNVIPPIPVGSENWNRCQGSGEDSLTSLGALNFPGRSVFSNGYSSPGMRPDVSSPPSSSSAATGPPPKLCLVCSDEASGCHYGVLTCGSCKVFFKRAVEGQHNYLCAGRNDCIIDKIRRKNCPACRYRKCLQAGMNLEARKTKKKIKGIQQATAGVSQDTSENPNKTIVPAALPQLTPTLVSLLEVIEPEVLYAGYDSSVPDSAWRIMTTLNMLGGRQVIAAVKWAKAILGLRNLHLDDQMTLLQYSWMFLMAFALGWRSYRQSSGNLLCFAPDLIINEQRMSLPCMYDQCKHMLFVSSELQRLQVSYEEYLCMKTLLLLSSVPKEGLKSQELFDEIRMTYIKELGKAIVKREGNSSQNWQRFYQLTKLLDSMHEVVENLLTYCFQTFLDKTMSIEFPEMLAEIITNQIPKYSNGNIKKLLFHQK

[5] = Half life in rat at 1 mg/kg, iv; format: ADME, organism-based; settings: in vivo
Rattus norvegicus = assay: Toxicity in Wistar rat model of atypical antipsychotic quetiapine-induced weight gain assessed as effect on food intake at 10 mg/kg, po for 14 days; format: organism-based; settings: in vivo, 336 h
In short: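 Prophylactic protocol in lean female Wistar rats (n = 9−10 per group). A dose response of test compound was given orally together with quetiapine at a fixed 10 mg/kg, concurrently for 14 days.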

[6] = target: T4, Glucocorticoid receptor (Homo sapiens) (UniProt P04150); assay: Agonist activity at glucocorticoid receptor (unknown origin) expressed in HEK293 cells by GRE-dependent luciferase reporter gene assay; format: cell-based
T4 sequence (whole entry): T2 sequence (P04150 whole entry)

[7] = target: T5, Glucocorticoid receptor (Rattus norvegicus) (UniProt P06536); assay: Agonist activity at glucocorticoid receptor in rat H4-IIE cells assessed as receptor transactivation incubated for 24 hrs by tyrosine aminotransferase enzyme assay; format: cell-based
T5 sequence (whole entry): T3 sequence (P06536 whole entry)
In short: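 Rat hepatoma H4IIEC3 cells grown in DMEM with 10% FBS, plated at 100000 cells/well overnight at 37 °C, 5% CO2, then switched to DMEM/F12 with 5% CS-FBS for 24 h. Test compounds at about 0.09 nM–25 μM for 24 h. Lysates given TAT substrate (4.74 mM L-tyrosine, 13.3 mM α-ketoglutarate, pH 7.6) for 2 h at 37 °C, then KOH. A340 read against a standard curve; EC50 from four-parameter logistic fit.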

SMILES | Activity [1] | pKi (Glucocorticoid receptor [2]) | pIC50 (Glucocorticoid receptor [3]) | pIC50 (Glucocorticoid receptor [4]) | half-life [5] [h] | Activity [6] | Activity [7] | Activity (Rattus norvegicus)
CS(=O)(=O)Nc1cccc2cc[nH]c12 | inactive | 7.30 | – | – | – | – | – | –
COc1cc(F)ccc1-c1c(CN(C)Cc2ccccc2)[nH]c2c(NS(C)(=O)=O)cc(C(C)C)cc12 | inactive | 8.91 | 8.56 | 7.97 | 3.96 | inactive | inactive | Non-toxic
COc1cc(F)ccc1-c1c(C)[nH]c2c(NS(C)(=O)=O)cc(F)cc12 | inactive | 8.88 | 7.66 | 7.20 | – | inactive | inactive | –
COc1cc(NS(C)(=O)=O)c2[nH]c(C)c(-c3ccccc3)c2c1 | inactive | 7.40 | – | – | – | – | – | –
COc1ccc(F)cc1-c1c(-c2ccccc2)[nH]c2c(NS(C)(=O)=O)cccc12 | inactive | 7.27 | – | – | – | – | – | –
COc1cc(F)ccc1-c1c(CN(C)Cc2ccccc2)[nH]c2c(N)cc(F)cc12 | inactive | – | – | – | – | – | – | –
COc1cc(F)ccc1-c1c(CN(C)Cc2ccccc2)[nH]c2c(NS(C)(=O)=O)cc(C(C)(C)C)cc12 | inactive | – | – | 7.84 | – | – | inactive | –
COc1cc(F)ccc1-c1c(Cc2ccccc2)[nH]c2c(NS(C)(=O)=O)cc(C(C)C)cc12 | inactive | 9.27 | 8.12 | 6.53 | – | inactive | inactive | –
CS(=O)(=O)Nc1cccc2c(-c3cccc(Cl)c3)c[nH]c12 | inactive | 8.30 | 6.74 | 7.12 | – | – | – | –

More lines, main results first:

Activity [1] | pKi (Glucocorticoid receptor [2]) | pIC50 (Glucocorticoid receptor [3]) | pIC50 (Glucocorticoid receptor [4]) | half-life [5] [h] | Activity [6] | Activity [7] | SMILES | Activity (Rattus norvegicus)
inactive | 7.02 | – | – | – | – | – | CS(=O)(=O)Nc1cccc2c(-c3ccc(F)cc3)c[nH]c12 | –
inactive | 8.51 | 6.63 | 5.93 | – | – | – | COc1ccccc1-c1c[nH]c2c(NS(C)(=O)=O)cccc12 | –
inactive | 6.94 | – | – | – | – | – | COc1cc(NS(C)(=O)=O)c2[nH]c(C)c(-c3cc(F)ccc3OC)c2c1 | –
inactive | 8.26 | 6.84 | 5.90 | – | inactive | inactive | COc1ccc(Cl)cc1-c1c[nH]c2c(NS(C)(=O)=O)cccc12 | –
